Bioassay records: PubChem, several laboratories
Sampled rows, rich in hits. Any-hit rate of the full collection: about 2.1%.
PP1 inh – blocks human PP1-alpha phosphatase, a PP5 counter-screen; P62136; purified PP1alpha, OMFP fluorescence; inhibition, % at 6.7 µM; 320,000 tested, 0.9% active; AID 2235;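 active = inhibition above the mean inhibition of all tested compounds plus 3 SD, computed separately for each screening campaign, cut at about 15% in these data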
Apaf-1 inh – blocks human Apaf-1 apoptosome activity; reconstituted apoptosome caspase-3 activity, DEVD-Rh110 fluorescence; 330,000 tested, 0.71% active; O14727; inhibition, % at 20 µM; active = inhibition of at least 40% at 20 µM;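 note: plate controls were DMSO wells for no effect and DEVD-CHO caspase inhibitor wells for full effect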
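Assay system – apoptosome proteins · Medium – Hepes buffer, pH 7.5 · Also added – cytochrome c with DEVD-Rh110 · Timing – 30 min compound preincubation, 50 min activation, room temperature · Detection – Rh110 fluorescence, excitation 480 nm, emission 540 nm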
TDP2 absorb – TDP2 (human) inhibition, absorbance primary screen; O95551; recombinant TDP2, T5PNP hydrolysis, p-nitrophenol absorbance 415 nm; inhibition, % at 12.8 µM; 370,000 tested, 0.34% active;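 active = inhibition above the mean of all tested compounds plus 3 SD, set per campaign, cut at about 25% in these data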;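 note: 0% = DMSO with enzyme and 100% = buffer with substrate but no TDP2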
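System – recombinant human TDP2 · Quantity – TDP2 enzyme at 120 nM final · Doses – single concentration, 12.8 µM nominal, with 1% DMSO · Incubation – 2 h at 37 °C · Measured by – epi absorbance of p-nitrophenol freed from T5PNP by hydrolysis · Read-out – % inhibition relative to enzyme-containing and enzyme-free wells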
PP5 primary – inhibitors of human protein phosphatase 5 (PP5) | P53041 | 320,000 tested, 0.18% active | AID 1987 | purified PP5c, OMFP substrate fluorescence | inhibition, % at 6.7 µM;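 active = inhibition above the campaign's mean inhibition across all tested compounds plus 3 SD, cut at about 9.5% in these data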;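 note: 0% = DMSO only and 100% = 100 µM cantharidin control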
Target sequence (P53041 whole entry, looked up): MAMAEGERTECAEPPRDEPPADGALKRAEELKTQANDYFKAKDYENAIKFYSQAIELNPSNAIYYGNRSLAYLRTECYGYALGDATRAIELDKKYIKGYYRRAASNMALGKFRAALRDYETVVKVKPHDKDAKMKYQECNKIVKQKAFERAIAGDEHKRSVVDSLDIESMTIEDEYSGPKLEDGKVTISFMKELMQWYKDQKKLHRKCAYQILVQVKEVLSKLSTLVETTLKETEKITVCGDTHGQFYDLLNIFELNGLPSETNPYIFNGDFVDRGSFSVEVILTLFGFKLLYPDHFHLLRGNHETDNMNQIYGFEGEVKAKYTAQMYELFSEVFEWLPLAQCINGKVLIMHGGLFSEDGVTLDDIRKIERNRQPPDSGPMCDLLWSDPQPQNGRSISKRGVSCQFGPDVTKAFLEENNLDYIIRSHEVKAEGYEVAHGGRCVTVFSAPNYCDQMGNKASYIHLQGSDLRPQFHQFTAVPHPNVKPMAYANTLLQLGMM
GSTO1 counter – GSTO1 inhibition, counter-screen for RBBP9 inhibitors; P78417; recombinant GSTO1, activity-based probe fluorescence polarization; inhibition, % at 5.96 µM; 300,000 tested, 1.1% active; AID 1974;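 active = inhibition above the campaign mean inhibition plus 3 SD, cut at about 35% in these data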;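 note: 0% = GSTO1-1 with DMSO and 100% = wells lacking GSTO1-1 enzyme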
Target sequence (P78417 whole entry, looked up): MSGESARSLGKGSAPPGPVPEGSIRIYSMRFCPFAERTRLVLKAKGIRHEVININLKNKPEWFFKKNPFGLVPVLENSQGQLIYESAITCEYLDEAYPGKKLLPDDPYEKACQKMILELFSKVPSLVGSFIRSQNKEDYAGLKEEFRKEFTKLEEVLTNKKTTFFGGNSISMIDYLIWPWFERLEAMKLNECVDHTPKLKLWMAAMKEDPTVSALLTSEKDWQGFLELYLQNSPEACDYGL
Starred values were filed as active, the others as inactive; nt = no result shown.

SMILES | PP1 inh | Apaf-1 inh | TDP2 absorb | PP5 primary | GSTO1 counter
Cc1nc2c(-c3ccccc3)c(C)nn2c(C)c1CCC(=O)NCc1ccco1 | 2.8 | 10.5 | 4.1 | 2.0 | 6.7
COC(=O)c1ccc(/C=C2/SC(=S)N(CCCC(=O)Nc3ccc(O)cc3)C2=O)cc1 | 15.7* | -67.0 | -11.0 | 1.4 | 4.1
O=C(c1ccccc1)c1ccc(N2CCOCC2)cc1 | nt | nt | -2.0 | nt | nt
CO[C@H]([C@H](C)/C=C/N(C)C=O)[C@@H](C)C(=O)CC[C@H](C)[C@H](O)[C@H](C)[C@H]1OC(=O)/C=C/C(C)=C/C[C@H](O)C[C@@H]2C=CC[C@@H](C[C@H](OC)[C@@H](CO)[C@@H](OC)C[C@@H](OC)[C@@H]1C)O2 | nt | nt | -20.6 | nt | nt
Cc1ccc(S(=O)(=O)Oc2ccc(/C=N/N=C3/NC(=O)C(CC(=O)O)S3)cc2)cc1 (centres undefined) | nt | 7.2 | 7.1 | nt | nt
O=C(NC1CCc2ccccc21)c1cc(-c2ccc(Cl)cc2)nc2ccccc12 (centres undefined) | nt | nt | -1.1 | nt | nt
O=C(OCC#CCSc1nnc(-c2cccc3ccccc23)o1)c1ccc(OC(F)F)cc1 | nt | nt | -1.2 | nt | nt
CC(=O)OCCCN1C(=O)CCC12CCC(C)CC2 (centres undefined) | nt | nt | 4.4 | nt | nt
COC(=O)[C@]12C[C@H](CC(=O)NCCC(C)C)C(=O)N(CCc3ccc(OC)c(OC)c3)C1=C[C@H](C1CCCC1)O[C@@H]2C | nt | nt | -0.2 | nt | nt
C#CCOCCOCCOCCNc1nc(N2CCN(C(=O)CCCCCCCCCCNC(=O)Cn3cc(CCCCCN)nn3)CC2)nc(N2CCN(C(=O)CCCCCCCCCCNC(=O)Cn3cc(C[C@@H](C)O)nn3)CC2)n1 | 12.7 | 71.5* | nt | -2.6 | -0.3
CC1=CC(=Nc2c(C)n(C)n(-c3ccccc3)c2=O)C=C(C)C1=O | -1.6 | -1.1 | -8.9 | -1.2 | 50.5*
COc1ccc(-n2c(Cc3cccs3)nnc2SCC(=O)Nc2ccc(OCc3ccccc3)cc2)cc1 | nt | nt | 3.6 | nt | nt
CCOc1cc(/C=C(\C#N)C(=O)Nc2cccc(C(=O)O)c2)cc(Br)c1OC(=O)c1ccc(OC)cc1 | 17.4* | 23.5 | -0.8 | -4.2 | -12.0
Cc1cccc(NC(=O)n2ccc3ccc(-c4ccc5cc[nH]c5c4)cc32)c1 | nt | nt | 3.7 | nt | nt
COc1cc2oc3cc(C#Cc4ccc(N)cc4)ccc3c(=O)c2cc1OC | -1.0 | -4.0 | -14.4 | -0.9 | -14.6
CN(CCO)C(=O)c1nc[nH]c1C(=O)N1CCN(c2ccccc2)CC1 | nt | nt | -7.4 | nt | nt
O=C(COC(=O)c1cccnc1)c1ccc(Cl)c(Cl)c1 | -3.6 | 5.4 | 0.2 | 3.7 | 36.1*
CN(C)C(=O)N1CCN(C(=O)[C@H](CCc2ccccc2)NC(=O)[C@H]2O[C@@H](n3cnc4c(N)ncnc43)[C@H](O)[C@@H]2O)CC1 | nt | nt | 4.9 | nt | nt
Cc1cc(C(=O)CN2C(=O)C(=O)N(Cc3ccco3)C2=O)c(C)n1CCc1ccc(F)cc1 | 16.9* | 3.3 | -12.3 | 4.7 | nt
COc1cccc(NC(=O)c2cccnn2)c1 | -1.1 | 1.2 | 7.4 | 0.4 | 5.8
Cc1ccccc1CC(=O)N1CCC(n2nnc3ncccc32)CC1 | nt | nt | 0.6 | nt | nt
CC(=O)c1cccc(N2Cc3ccccc3C2=NC(=O)CCl)c1 | 1.7 | -12.4 | -9.3 | -0.3 | 78.1*
COc1cccc(NC(=S)Nc2cccc3ccccc23)c1 | -8.7 | 93.8* | 18.0 | 0.5 | -3.4
Cc1ccc(N=Cc2cc3c(cc2[N+](=O)[O-])OCO3)cc1[N+](=O)[O-] | 4.8 | 39.5 | 4.3 | 4.1 | 36.4*
O=C(/C=C/c1ccc([N+](=O)[O-])cc1)/C=C/c1ccco1 | 12.2 | 42.6* | 13.2 | -0.2 | 31.4
SMILES | PP1 inh | Apaf-1 inh | TDP2 absorb | PP5 primary | GSTO1 counter
CCCCCCCCN1C(=O)[C@@H](CC(=O)NCc2ccc(C)o2)C[C@@]2(C(=O)OC)C1=C[C@H](C(C)C)O[C@@H]2C1CC1 | nt | nt | -9.2 | nt | nt
CN1CCN(Cc2nc3c([nH]2)c(=O)[nH]c(=O)n3C)CC1 | -5.8 | 4.7 | -4.2 | 1.5 | 36.3*
N#C/C(=C\c1ccc(-c2ccc(F)cc2)o1)C(=O)Nc1nc(-c2cccs2)cs1 | 15.3* | 8.8 | -11.3 | 1.6 | -2.7
COc1cccc2c1C(=O)c1c(O)c3c(c(O)c1C2=O)CC(O)(C(C)=O)CC3OC1CC(O)C(O)C(C)O1 (centres undefined) | nt | nt | 7.8 | nt | nt
CN(C)c1ccc(N/C=C/C(=O)c2ccc(F)cc2)cc1 | -4.9 | -8.1 | nt | 8.5 | 45.5*
COc1ccc(S(=O)(=O)N2CCCc3nc(-c4ccc(F)cc4)ccc32)cc1 | nt | nt | 4.9 | nt | nt
COc1ccc(N2C(=O)[C@@H]3[C@H](C2=O)[C@H]2c4ccccc4C=CN2[C@@H]3C(=O)Nc2ccccc2)cc1 | 3.0 | 67.1* | 10.1 | 0.5 | 22.4
COC(=O)C1CN(Cc2cn(CCC3OCCO3)nn2)CCS(=O)(=O)N1Cc1ccccc1 (centres undefined) | nt | nt | 2.2 | nt | nt
CCOc1ccc(/C=C2\SC(=S)N(CCCC(=O)NCCCN3CCOCC3)C2=O)cc1 | -1.9 | 42.3* | -9.4 | 1.1 | 16.3
Cc1ccc(S(=O)(=O)N/N=C/c2ccc(O)c(O)c2)cc1[N+](=O)[O-] | -7.1 | -3.8 | -12.9 | -2.2 | 49.9*
CC(C)(O)CC[C@@H](O)[C@](C)(O)C1CC[C@@]2(O)C3=CC(=O)[C@@H]4C[C@@H](O)[C@@H](O)C[C@]4(C)C3CC[C@]12C (some centres undefined) | nt | -4.0 | -0.5 | nt | nt
N#CCn1c(CCl)nc2ccccc2c1=O | -2.4 | -12.3 | -0.1 | 0.8 | 48.2*
O=C(c1ccco1)N1CCN(S(=O)(=O)c2ccc(F)cc2)CC1 | -1.8 | 1.9 | 0.3 | -0.8 | -4.9
CCCCCOc1ccc(Br)cc1/C(C)=N/NC1=NCCN1 | 17.2* | 5.5 | -4.1 | 3.1 | 32.2
CC(C)CC(=O)Nc1cc2nn(-c3ccccc3)nc2cc1Cl | -3.5 | -6.4 | -7.5 | 1.9 | 2.0
Nc1c(C(=O)c2ccc(Cl)cc2)sc2c1c(=O)[nH]c(=O)n2-c1ccccc1 | 15.9* | 7.8 | 1.4 | 0.1 | -1.4
Oc1ccc(N=Cc2ccc(O)c(O)c2)cc1 | 9.3 | 75.0* | nt | 3.3 | 87.9*
CCOc1ccc(-c2csc(N3CCC(C(N)=O)CC3)n2)cc1 | nt | nt | 1.0 | nt | nt
Cc1ccc(-c2csc3ncnc(SCc4ccc(C(=O)O)cc4)c23)cc1 | 16.0* | 19.4 | 0.2 | 3.2 | -15.5
Cc1csc(N/N=C/c2ccc(O)c([N+](=O)[O-])c2)n1 | -0.6 | 10.3 | 9.4 | 0.9 | 84.3*
COc1ccc(C[N+]2=C(N)N[C@@]3(C=C(C)Cn4c(=O)n(-c5ccccc5)c(=O)n43)C2)c(OC)c1 | nt | nt | 1.8 | nt | nt
O=C1C=C(Nc2ccc(O)cc2)C(=O)c2ccccc21 | 0.6 | 15.1 | 5.7 | 4.2 | 38.5*
O=C(Nc1nnc(-c2ccc3c(c2)CCCC3)o1)c1c(F)cccc1F | 6.7 | -0.3 | -3.8 | 0.8 | 5.4
CCOC(=O)c1ccc(N2CSC3=C(C#N)C(c4ccc(OC)cc4OC)CC(=O)N3C2)cc1 (centres undefined) | -0.2 | 50.3* | 8.1 | -0.3 | 4.8
CSc1ccc(OC2(C)CCN(Cc3ccc4c(c3)OCCO4)C2)cc1 (centres undefined) | nt | nt | 13.1 | nt | nt
Oc1ccc(/C=N/N(c2ccccc2)c2ccccc2)cc1O | 0.2 | 8.9 | -6.9 | 3.4 | 8.5
